Among the data in ChEMBL document CHEMBL1144398, “Structure-based design, parallel synthesis, structure-activity relationship, and molecular modeling studies of thiocarbamates, new potent non-nucleoside HIV-1 reverse transcriptase inhibitor isosteres of phenethylthiazolylthiourea derivatives” (J Med Chem, 2005) are CC50, SI and EC50 values, retold here.

pEC50: −log10 of the molar value. Where only a bound is given, the exact number is not on record here.

For experiment [1], the system named is MT4. Kind of experiment: Cytotoxic concentration required to reduce the viability of mock infected MT-4 cells determined by MTT method. As to conditions: Homo sapiens. Type of experiment: functional. In short, it runs like this:
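Viability of mock-infected MT-4 cells, assayed in parallel with the antiviral test, read by MTT. CC50 is the concentration that lowers viability by 50%. Values are means of three separate experiments, with variation among triplicates under 10%. The highest concentration tested was 100 µM.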
For orientation: Formazan colour is commonly taken as a measure of viable cells.

The subject of experiment [2] is MT4. Kind of experiment: Ratio of CC50 to that of EC50 determined in MT-4 cells. The format is functional. An outline of the steps:
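Selectivity index, calculated as CC50/EC50. CC50 came from MTT viability of mock-infected MT-4 cells and EC50 from MTT-read protection of HIV-1-infected MT-4 cells from cytopathogenicity, with both run in parallel. Values are means of three experiments.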

Experiment [3] concerns MT4. Kind of experiment: Effective concentration require to protect MT-4 cells from human immunodeficiency virus type 1 induced cytopathogenicity was determined by MTT method. Type of experiment: functional, cell-based. An outline of the steps: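 MT-4 cells infected with HIV-1, with test compounds added. Protection from virus-induced cytopathogenicity was read by MTT. EC50 is the concentration giving 50% protection. Values are means of three separate experiments, with variation among triplicates under 10%. Trovirdine served as the reference.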
For orientation: Cytopathic effects are the visible damage that an infection or toxin causes in cultured cells.

By CC50 is commonly meant the concentration giving 50% cytotoxicity. Read a low CC50 as harm at low concentration. Usually pEC50 stands for −log10 of the EC50, conventionally taken in molar units. The low end stands for a high EC50, the high end for a low EC50. Turning to `CC(CO/C(S)=N\c1ccc(Cl)cc1)NC(=O)c1ccccc1C(=O)O` (stereo not given), the cytotoxic concentration (CC50) in the experiment with MT4 [1] is > 100 µM. In addition, the SI in the experiment with MT4 [2] is recorded as >20. For the same compound, in the experiment on MT4 [3], the negative-log EC50 (pEC50) is 5.30.
Take `Cc1cccc2c1C(=O)N(CCO/C(S)=N/c1ccc(Cl)cc1)C2=O`: in the experiment with MT4 [1], the cytotoxic concentration (CC50) is > 100 µM. In addition, the SI with MT4 [2] was >2000. The compound also gave a negative logarithm of the EC50 (pEC50) in the experiment with MT4 [3] of 7.30.
The like results for `CC(CN1C(=O)c2ccccc2C1=O)O/C(S)=N/c1ccc([N+](=O)[O-])cc1` (stereo not given) were, in that order, > 100 µM, >11.6 and 5.07.
Taken in the same sequence, the figures for `Cc1ccc2c(c1)C(=O)N(CCO/C(S)=N/c1ccc([N+](=O)[O-])cc1)C2=O` were 80 µM, >8000 and 8.00.
Taken in the same sequence, the figures for `O=C1c2ccccc2C(=O)N1CCCOC(=S)Nc1ccc([N+](=O)[O-])cc1` were ≥ 100 µM, “>=5.3” and 4.72.
In the case of `CC(CN1C(=O)c2ccccc2C1=O)O/C(S)=N/c1ccc(C#N)cc1` (stereo not given), in the experiment with MT4 [1], the CC50 was > 100 µM. In addition, the SI with MT4 [2] is >2.7. This compound showed a negative logarithm of the EC50 (pEC50) in the experiment with MT4 [3] of 4.44.
The like results for `O=C1CCC(=O)N1CCOC(=S)Nc1ccc(Cl)cc1` were, in that order, > 100 µM, >42 and 5.62.
As for `CC(CN1C(=O)c2ccccc2C1=O)O/C(S)=N/c1ccc(Cl)cc1` (stereo not given), the CC50 in the experiment on MT4 [1] was > 100 µM. The SI with MT4 [2] was >58.8. In addition, the pEC50 with MT4 [3] was 5.77.
Taken in the same sequence, the figures for `CC(CO/C(S)=N\c1ccc([N+](=O)[O-])cc1)NC(=O)c1ccccc1C(=O)O` (stereo not given) were > 100 µM, >7.7 and 4.89.
For the compound `Cc1ccc(/N=C(\S)OC(C)CN2C(=O)c3ccccc3C2=O)cc1` (stereo not given), the CC50 in the experiment on MT4 [1] was > 100 µM. In addition, in the experiment with MT4 [2], the SI is given as >2.1. Further, the negative-log EC50 (pEC50) in the experiment with MT4 [3] was 4.32.
Taken in the same sequence, the figures for `CC(COC(=S)Nc1ccc(Cl)cc1)N1C(=O)c2ccccc2C1=O` (stereo not given) were 44 µM, 880 and 7.30.
Turning to `Cc1ccc(/N=C(/S)OC(C)CNC(=O)c2ccccc2C(=O)O)cc1` (stereo not given), the cytotoxic concentration (CC50) in the experiment on MT4 [1] is > 100 µM. The SI in the experiment on MT4 [2] was >2.4. For the same compound, the pEC50 in the experiment on MT4 [3] was 4.39.
For the compound `O=C(Nc1ccc([N+](=O)[O-])cc1)OCCN1C(=O)c2ccccc2C1=O`, in the experiment with MT4 [1], the half-maximal cytotoxic concentration (CC50) is > 100 µM. Moreover, the SI in the experiment with MT4 [2] was >200. In the experiment with MT4 [3], this compound had a pEC50 of 6.30.
On to `CC(CN1C(=O)c2ccccc2C1=O)O/C(S)=N/c1ccc(Br)cc1` (stereo not given), for which the CC50 in the experiment with MT4 [1] is > 100 µM. Further, the SI with MT4 [2] is listed as >43.5. The compound further gave a pEC50 with MT4 [3] of 5.64.
`O=C1C2CC=CCC2C(=O)N1CCOC(=S)Nc1ccc(Br)cc1` (stereo not given): in the experiment with MT4 [1], the CC50 is > 100 µM. For the same compound, the SI in the experiment on MT4 [2] was >43. The same compound gave a negative logarithm of the EC50 (pEC50) with MT4 [3] of 5.64.
Taken in the same sequence, the figures for `O=C1C2C3C=CC(C3)C2C(=O)N1CCOC(=S)Nc1ccc(Cl)cc1` (stereo not given) were > 100 µM, >1.5 and 4.17.
The like results for `CC(CO/C(S)=N/c1ccc([N+](=O)[O-])cc1)N1C(=O)c2ccccc2C1=O` (stereo not given) were, in that order, > 100 µM, >167 and 6.22.
The like results for `O=C1C2CC=CCC2C(=O)N1CCOC(=S)Nc1ccc(Cl)cc1` (stereo not given) were, in that order, > 100 µM, >10.6 and 5.03.
Consider `Cc1ccc2c(c1)C(=O)N(CCOC(=S)Nc1ccc(Cl)cc1)C2=O`, for which, in the experiment on MT4 [1], the CC50 was > 100 µM. Moreover, the SI with MT4 [2] was >4000. The compound also showed a pEC50 in the experiment with MT4 [3] of 7.60.
The like results for `Cc1cccc2c1C(=O)N(CCO/C(S)=N/c1ccc([N+](=O)[O-])cc1)C2=O` were, in that order, 71 µM, 1014 and 7.15.
